According to ChEMBL document CHEMBL1135607, “1-Benzyl-3-(5'-hydroxymethyl-2'-furyl)indazole (YC-1) derivatives as novel inhibitors against sodium nitroprusside-induced apoptosis” (2002):

Species on record: Rattus norvegicus
Assay: Effect on the survival of rat aortic smooth muscle cells
Assay type: functional
Design: concentration or dose not given beside the values
Procedure, shortened: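 Rat aortic smooth muscle cells in culture, pretreated 30 min with test compound at 30 μM, then vehicle or sodium nitroprusside (1 mM) added for another 24 h. Viability read by MTT assay and TUNEL.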

Row | Compound | Cell survival [%]
1 | COC(=O)c1ccc(-c2nn(Cc3ccccc3)c3ccccc23)o1 | 78
2 | OCc1ccc(-c2nn(Cc3ccccc3)c3ccccc23)o1 | 94.7
3 | OCc1ccc(-c2nn(-c3ccccc3)c3ccccc23)o1 | 93.9
4 | OCc1ccc(-c2nn(Cc3ccccc3)c3cc4c(cc23)OCO4)o1 | 75.8
5 | CCN(CC)Cc1ccc(-c2nn(Cc3ccccc3)c3ccccc23)o1 | 39.7
6 | SODIUM NITROPRUSSIDE | 41.3
7 | Cc1ccc(-c2nn(Cc3ccccc3)c3ccccc23)o1 | 31.1
8 | COc1ccc2c(-c3ccc(CO)o3)nn(Cc3ccccc3)c2c1 | 84.5
9 | COCc1ccc(-c2nn(Cc3ccccc3)c3ccccc23)o1 | 93.2
10 | OCc1ccc(-c2nn(Cc3ccccc3)c3cc(F)ccc23)o1 | 83.3
11 | CNCc1ccc(-c2nn(Cc3ccccc3)c3ccccc23)o1 | 57.2
